Measurements: ChEMBL document CHEMBL1152589, “Identification and characterization of novel sirtuin inhibitor scaffolds” (Bioorg Med Chem, 2009)
The source made the active and inactive calls. No cut-off for these calls is given here.

Experiments:
[1] = target: T1, NAD-dependent protein deacetylase HST2 (Saccharomyces cerevisiae S288c, UniProt P53686); test: Inhibition of yeast Hst2 by fluorimetric assay
[2] = target: NAD-dependent protein deacetylase HST2 (Saccharomyces cerevisiae S288c) (UniProt P53686); test: Inhibition of yeast Hst2 assessed as residual activity at 500 uM by fluorimetric assay relative to control
Sequence of NAD-dependent protein deacetylase HST2 (Saccharomyces cerevisiae S288c) (P53686 whole entry): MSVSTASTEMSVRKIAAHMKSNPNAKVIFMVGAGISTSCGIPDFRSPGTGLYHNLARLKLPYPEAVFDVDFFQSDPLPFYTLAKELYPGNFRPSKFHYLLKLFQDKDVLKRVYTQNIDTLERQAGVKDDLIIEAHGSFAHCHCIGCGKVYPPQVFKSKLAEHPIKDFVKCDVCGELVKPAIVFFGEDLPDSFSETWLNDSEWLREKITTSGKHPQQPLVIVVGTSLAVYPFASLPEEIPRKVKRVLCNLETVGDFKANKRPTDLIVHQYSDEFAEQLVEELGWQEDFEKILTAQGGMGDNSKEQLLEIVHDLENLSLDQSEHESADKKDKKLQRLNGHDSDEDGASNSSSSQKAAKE

[3] = target: NAD-dependent protein deacetylase HST2 (Saccharomyces cerevisiae S288c) (UniProt P53686); test: Inhibition of yeast Hst2 assessed as residual activity at 50 uM by fluorimetric assay relative to control
[4] = target: T2, NAD-dependent protein deacetylase sirtuin-2 (Homo sapiens) (UniProt Q8IXJ6); test: Inhibition of human SIRT2 by fluorogenic assay; parameters: concentration or dose not given beside the values
T2 sequence (whole entry): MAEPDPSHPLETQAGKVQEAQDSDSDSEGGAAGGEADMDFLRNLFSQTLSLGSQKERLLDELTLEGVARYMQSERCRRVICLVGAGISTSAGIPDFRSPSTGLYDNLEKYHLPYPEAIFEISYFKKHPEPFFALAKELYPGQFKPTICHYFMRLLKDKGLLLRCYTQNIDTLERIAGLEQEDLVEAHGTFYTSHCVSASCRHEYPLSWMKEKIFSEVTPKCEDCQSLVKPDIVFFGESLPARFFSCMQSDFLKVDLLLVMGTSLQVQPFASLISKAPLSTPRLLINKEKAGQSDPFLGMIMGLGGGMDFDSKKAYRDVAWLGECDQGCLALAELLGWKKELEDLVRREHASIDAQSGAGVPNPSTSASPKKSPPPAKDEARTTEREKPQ
How it was run: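 Human SIRT2 isoform II construct with extra N-terminal residues, expressed in E. coli BL21-Gold (DE3) as a His6 fusion. Purified by Ni-NTA, with the tag removed by thrombin, then Q sepharose and Superdex-200 gel filtration. Assayed by fluorigenic deacetylation of Fluor de Lys-SIRT1 substrate.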

[5] = target: NAD-dependent histone deacetylase SIR2 (Saccharomyces cerevisiae S288c) (UniProt P06700); test: Inhibition of Sir2 in Saccharomyces cerevisiae inserted URA3 reporter gene assessed as reduction of […] resistance at 1 mM by telomere silencing assay
Sequence of NAD-dependent histone deacetylase SIR2 (Saccharomyces cerevisiae S288c) (P06700 whole entry): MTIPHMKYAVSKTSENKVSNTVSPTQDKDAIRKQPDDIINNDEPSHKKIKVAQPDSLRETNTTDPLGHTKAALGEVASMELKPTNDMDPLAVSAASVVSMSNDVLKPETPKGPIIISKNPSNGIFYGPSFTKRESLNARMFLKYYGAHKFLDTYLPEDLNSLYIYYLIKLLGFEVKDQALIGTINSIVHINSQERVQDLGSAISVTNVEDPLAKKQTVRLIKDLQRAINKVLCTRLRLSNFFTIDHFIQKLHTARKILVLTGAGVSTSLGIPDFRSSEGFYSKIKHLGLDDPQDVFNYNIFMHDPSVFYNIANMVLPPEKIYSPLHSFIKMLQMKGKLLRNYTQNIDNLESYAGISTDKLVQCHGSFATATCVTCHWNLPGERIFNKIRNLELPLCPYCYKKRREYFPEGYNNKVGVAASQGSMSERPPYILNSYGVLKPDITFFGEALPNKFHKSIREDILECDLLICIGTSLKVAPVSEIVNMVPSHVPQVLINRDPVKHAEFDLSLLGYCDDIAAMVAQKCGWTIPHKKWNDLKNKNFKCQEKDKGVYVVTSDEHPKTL

[6] = target: T3, NAD-dependent protein deacetylase sirtuin-1 (Homo sapiens, UniProt Q96EB6); test: Inhibition of human full length SIRT1 expressed in DE3 cells by fluorimetric assay; type: cell-based
T3 sequence (Q96EB6 whole entry): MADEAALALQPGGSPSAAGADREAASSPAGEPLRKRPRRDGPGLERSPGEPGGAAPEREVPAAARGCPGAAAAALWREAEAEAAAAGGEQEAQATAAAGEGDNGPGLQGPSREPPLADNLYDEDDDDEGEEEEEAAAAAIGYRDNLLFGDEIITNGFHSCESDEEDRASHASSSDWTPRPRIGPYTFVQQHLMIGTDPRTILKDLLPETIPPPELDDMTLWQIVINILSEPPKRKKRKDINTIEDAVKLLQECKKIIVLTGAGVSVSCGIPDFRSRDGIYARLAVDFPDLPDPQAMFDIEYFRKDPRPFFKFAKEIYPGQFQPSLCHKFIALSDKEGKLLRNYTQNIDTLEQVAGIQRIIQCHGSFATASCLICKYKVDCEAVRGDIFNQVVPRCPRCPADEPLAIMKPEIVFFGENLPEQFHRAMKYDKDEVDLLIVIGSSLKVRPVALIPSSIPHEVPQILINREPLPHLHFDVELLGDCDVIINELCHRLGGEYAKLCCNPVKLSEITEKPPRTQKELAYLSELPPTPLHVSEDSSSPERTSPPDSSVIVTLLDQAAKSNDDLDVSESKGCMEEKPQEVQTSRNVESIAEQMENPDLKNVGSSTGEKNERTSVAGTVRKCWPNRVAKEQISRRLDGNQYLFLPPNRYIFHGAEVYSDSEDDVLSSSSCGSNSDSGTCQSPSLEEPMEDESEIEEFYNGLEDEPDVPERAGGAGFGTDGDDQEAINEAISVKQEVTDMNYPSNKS

[7] = target: NAD-dependent histone deacetylase SIR2 (Saccharomyces cerevisiae S288c) (UniProt P06700); test: Inhibition of Sir2 in Saccharomyces cerevisiae inserted URA3 reporter gene assessed as reduction of […] resistance at 10 uM by telomere silencing assay
[8] = target: T1, NAD-dependent protein deacetylase HST2; test: Mixed inhibition of yeast Hst2 using Acetyl-lysine substrate
[9] = target: NAD-dependent histone deacetylase SIR2 (Saccharomyces cerevisiae S288c) (UniProt P06700); test: Inhibition of Sir2 in Saccharomyces cerevisiae inserted URA3 reporter gene assessed as reduction of […] resistance at 40 uM by telomere silencing assay

T1 sequence (P53686 whole entry): as the sequence (P53686 whole entry) above

Compound | Activity [2] [%] | Activity [3] [%] | further results
Nc1ccc2c(c1)C(=O)N(CCC(=O)O)C2 |  |  | IC50 [1]: Not Active
OC(c1ccccc1)c1ccc(C(F)(F)F)cc1 (centres undefined) | 81 | 100 | 
Cn1cc(C2=C(c3cn(CCCSC(=N)N)c4ccccc34)C(=O)NC2=O)c2ccccc21 [BISINDOLYLMALEIMIDE IX] |  |  | IC50 ([1]; read-out: IC50): 20 µM
Cc1cc(=O)oc2cc(OC(=O)COc3ccccc3)ccc12 | 45 | 91 | 
COc1cc2c(cc1O)CN(C)CC2 | 98 | 100 | 
NC(=O)c1cccnc1 |  |  | Activity [4]: 26%
O=C(O)CCN1Cc2ccccc2C1=O |  |  | Activity [4]: 89%; Activity [5]: Active; IC50 ([1]; read-out: IC50): 19.9 µM
Cc1ccc(OCCCC(=O)Oc2ccc3c(c2)CCC3)c(C)c1 | 49 | 93 | 
Cc1ccc(OCCCC(=O)Oc2ccc3c(C)cc(=O)oc3c2)c(C)c1 | 51 | 90 | 
COCC#CC1(C)c2cc(O)c(OC)cc2CCN1C (centres undefined) | 100 | 100 | 
C[S+]([O-])CCC(C(=O)O)N1C(=O)c2ccccc2C1=O (centres undefined) |  |  | IC50 [1]: Not Active
Oc1ccc(Cc2ccccc2)cc1 | 88 | 100 | 
Cc1c(Cl)c(=O)oc2cc(OC(=O)CCCOc3ccc(Cl)cc3Cl)ccc12 | 68 | 90 | 
Cc1ccc2[nH]c3c(c2c1)CCCCC3C(N)=O (centres undefined) |  |  | IC50 [6]: 0.64 µM; IC50 ([1]; read-out: IC50): 14.5 µM
Nc1cccc(Cc2cccc(N)c2)c1 | 100 | 100 | 
O=C(O)CCCN1C(=O)c2ccccc2C1=O |  |  | IC50 [1]: Not Active
COc1ccc(OCCCC(=O)Oc2ccc3c(c2)CCC3)cc1 | 58 | 95 | 
C#C[C@H]1c2cc(O)c(OC)cc2CCN1C | 70 | 96 | 
C#CC1c2cc(O)c(OC)cc2CCN1C (centres undefined) | 86 | 100 | 
O=C(O)CCN1C(=O)c2cc(Cl)c(Cl)cc2C1=O |  |  | IC50 [1]: Not Active

Compound | Activity [2] [%] | Activity [3] [%] | further results
Cc1cc(Cc2cc(C)c(O)c(C)c2)cc(C)c1O | 43 | 89 | 
O=C(O)CCN1C(=O)c2ccc(-c3nc4ccccc4c(=O)o3)cc2C1=O |  |  | IC50 [1]: Not Active
O=C1CCc2c(ccc3ccccc23)O1 [SPLITOMICIN] |  |  | IC50 ([1]; read-out: IC50): > 600 µM
COCC#CC1c2cc(O)c(OC)cc2CCN1C (centres undefined) |  |  | Activity [4]: 92.1%
C#C[C@@H]1c2cc(O)c(OC)cc2CCN1C | 74 | 97 | 
COc1ccc(OCCCC(=O)Oc2ccc3c(C)cc(=O)oc3c2)cc1 | 35 | 93 | 
COCC#CC1c2cc(O)c(OC)cc2CCN1Cc1ccc(OC)cc1 (centres undefined) |  |  | IC50 ([1]; read-out: IC50): 260 µM
COC/C=C/C1c2cc(O)c(OC)cc2CCN1C (centres undefined) | 94 | 97 | 
CCc1ccc(OCCCC(=O)Oc2ccc3c(C)cc(=O)oc3c2)cc1 | 53 | 86 | 
Cc1cc(Cl)c(O)c(Cc2c(O)c(Cl)cc(Cl)c2Cl)c1Cl |  |  | Activity [7]: Active; Activity [4]: 18.5%; IC50 [6]: 34 µM; Ki [8]: 2.5 µM; IC50 ([1]; read-out: IC50): 12.5 µM; Activity [9]: Active
CC(C)C(=O)CCN1C(=O)c2ccccc2C1=O |  |  | IC50 [1]: Not Active
O=C1c2ccccc2C(=O)N1CCBr |  |  | IC50 [1]: Not Active
NC(=O)C1CCCCc2c1[nH]c1ccc(Cl)cc21 (centres undefined) |  |  | IC50 ([1]; read-out: IC50): 1.3 µM
CN(C)CCCCC(=O)Nc1ccc(NC(=S)NC(=O)c2ccc(C(C)(C)C)cc2)cc1 |  |  | IC50 ([1]; read-out: IC50): > 100 µM
Cc1ccc(OCCCC(=O)Oc2ccc3c(C)cc(=O)oc3c2)cc1 | 57 | 99 | 
Cc1cccc(OCC(=O)Oc2ccc3c(C)cc(=O)oc3c2)c1 | 13 | 90 | 
Oc1c(Cc2ccccc2Cl)ccc2cccnc12 | 100 | 100 | 
COCCCC1c2cc(O)c(OC)cc2CCN1C (centres undefined) | 92 | 99 | 
Cc1c(Cl)c(=O)oc2cc(OC(=O)CCNC(=O)Oc3ccccc3)ccc12 | 74 | 100 | 
